From ChEMBL document CHEMBL2010694, “Indolyl and dihydroindolyl N-glycinamides as potent and in vivo active NPY5 antagonists” (Bioorg Med Chem Lett, 2012)
Converted amounts (≈) assume the structure as drawn.

What was measured:
Liver microsomes = assay: Intrinsic clearance in human liver microsomes at 1 uM by LC/MS analysis; format: ADME, Microsome
In short: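 Compound incubated with human or rat liver microsomes; reaction quenched with acetonitrile, centrifuged, and remaining drug in supernatant measured by LC/MS to estimate T1/2, from which intrinsic clearance was derived.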

Brain = assay: Drug uptake in Sprague-Dawley rat brain at 10 mg/kg, po by LC-MS/MS analysis; format: ADME, organism-based; design: dose 10 mg/kg, route oral; settings: in vivo, read-out: Drug uptake
In short: (§1)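 Male Sprague-Dawley rats (300–350 g), femoral artery cannulated; single 10 mg/kg oral dose in an appropriate vehicle, N = 3. Blood taken predose, 1, 2 and 4 h; brains then collected and stored at -80 °C. Equal portions of plasma or homogenized brain from the three rats pooled per time point, protein precipitated, quantified by LC/MS/MS.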

MDR [1] = assay: Apparent permeability from basolateral to apical side in MDCK cells expressing MDR; format: ADME, cell-based, Canis lupus familiaris; settings: dog, MDCK-MDR1
In short: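 Bidirectional permeability (A–B and B–A) across a Pgp-overexpressing mdr-MDCK cell monolayer; efflux ratio derived from the two Papp values, given in 10^-6 cm/s.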

MDR [2] = assay: Efflux ratio of permeability from basolateral to apical side over apical to basolateral side in MDCK cells expressing MDR; format: ADME, cell-based, Canis lupus familiaris; settings: dog, MDCK-MDR1
In short: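 Bidirectional permeability measured across a Pgp-overexpressing mdr-MDCK cell monolayer, apical-to-basolateral and basolateral-to-apical. Apparent permeability (Papp, 10^-6 cm/s) was determined in each direction, and the efflux ratio was taken as Papp B–A over Papp A–B.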

[3] = Drug uptake in Sprague-Dawley rat brain at 10 mg/kg, po after 1 hr by LC-MS/MS analysis; format: ADME, organism-based; design: dose 10 mg/kg, route oral; settings: read-out: Drug uptake; in short: as §1
[4] = Solubility of the compound at pH 7.4; format: physicochemical; settings: buffer
Cytochrome P450 1A2 = target: T1, Cytochrome P450 1A2 (Homo sapiens, UniProt P05177); assay: Inhibition of CYP1A2; format: ADME
T1 sequence (P05177 whole entry): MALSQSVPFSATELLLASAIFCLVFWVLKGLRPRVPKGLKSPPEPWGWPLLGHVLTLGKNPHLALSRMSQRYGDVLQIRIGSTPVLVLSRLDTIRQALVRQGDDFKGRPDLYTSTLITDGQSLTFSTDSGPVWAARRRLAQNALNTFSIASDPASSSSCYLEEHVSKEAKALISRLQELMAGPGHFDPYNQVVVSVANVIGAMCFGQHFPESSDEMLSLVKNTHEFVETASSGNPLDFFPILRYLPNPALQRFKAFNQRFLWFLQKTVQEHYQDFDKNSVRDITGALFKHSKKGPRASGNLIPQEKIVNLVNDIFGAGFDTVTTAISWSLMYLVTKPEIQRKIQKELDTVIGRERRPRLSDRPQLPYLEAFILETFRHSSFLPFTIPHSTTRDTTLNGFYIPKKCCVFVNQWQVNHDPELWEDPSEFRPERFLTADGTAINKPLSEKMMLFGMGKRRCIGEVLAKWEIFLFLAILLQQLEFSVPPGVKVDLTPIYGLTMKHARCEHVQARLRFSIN

Cytochrome P450 2D6 = Cytochrome P450 2D6 (Homo sapiens, UniProt P10635); assay: Inhibition of CYP2D6; format: ADME
Sequence of Cytochrome P450 2D6 (P10635 whole entry): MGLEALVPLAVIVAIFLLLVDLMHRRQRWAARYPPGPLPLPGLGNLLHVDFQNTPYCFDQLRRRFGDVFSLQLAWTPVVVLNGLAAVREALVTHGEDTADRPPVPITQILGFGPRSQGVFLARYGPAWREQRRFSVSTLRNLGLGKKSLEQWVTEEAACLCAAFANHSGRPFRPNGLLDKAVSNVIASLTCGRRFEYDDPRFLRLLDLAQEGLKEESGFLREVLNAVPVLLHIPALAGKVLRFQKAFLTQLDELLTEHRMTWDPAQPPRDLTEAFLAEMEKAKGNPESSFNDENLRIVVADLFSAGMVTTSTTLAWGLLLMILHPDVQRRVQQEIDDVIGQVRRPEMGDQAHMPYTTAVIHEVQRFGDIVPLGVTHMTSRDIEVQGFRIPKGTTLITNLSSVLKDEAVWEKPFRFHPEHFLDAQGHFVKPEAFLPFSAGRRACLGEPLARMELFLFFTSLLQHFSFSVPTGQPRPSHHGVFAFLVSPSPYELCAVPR

[5] = Plasma concentration in cPP-induced feeding Sprague-Dawley rat model at 0.1 mg/kg, po after 1 hr; format: ADME, organism-based; design: dose 0.1 mg/kg, route oral
In short: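 Satellite animals from the cPP feeding study dosed orally at 0.1, 1 or 10 mg/kg; plasma (ng/mL) and brain (ng/g) levels measured 1 h after dosing.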

In the case of `CC(C)S(=O)(=O)NC[C@H]1CC[C@H](NC(=O)CN2CCc3cc(Cl)ccc32)CC1`, the CLH (Liver microsomes) is reported as 3.6 L/min, the concentration (Brain) is reported as 304 nM and the Papp B→A (MDR [1]) is reported as 60.1 ×10⁻⁶ cm/s. The efflux ratio (MDR [2]) was 26, the concentration at 1 h [3] was 295 nM and the solubility [4] was 154 µM (≈ 65.9 µg/mL). For the same compound, the IC50 (Cytochrome P450 1A2) was greater than 40 µM, the IC50 (Cytochrome P450 2D6) was greater than 40 µM and the concentration at 1 h [5] was 76 ng/mL.
